Results on 1 molecule are retold here after ChEMBL document CHEMBL5046323, “Discovery of Phospholipase D Inhibitors with Improved Drug-like Properties and Central Nervous System Penetrance” (ACS Med Chem Lett, 2022).

A short description of series [1]: Drug concentration in sc dosed C57BL/6 mouse liver measured after 60 mins by LC-FTICR-MS analysis. It counts as ADME, organism-based. The settings on record: read-out: Ct. The procedure, abridged:
(§1)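 Mice dosed subcutaneously at 10 mg/kg 15, 30 or 60 min before injection of 1-butanol-d10; tissues (liver, brain) collected 15 min after butanol injection for compound levels.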

The target of a further series is Cytochrome P450 3A4 (Homo sapiens, UniProt P08684). The series is described as follows: Inhibition of CYP3A4 (unknown origin). It counts as ADME.
The next series addresses Phospholipase D2 (Homo sapiens, UniProt O14939). As to the kind of experiment: Inhibition of PLD2 (unknown origin) expressed in human HEK cells by immunoprecipitation. It counts as cell-based. The method, boiled down: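 PLD1 or PLD2 immunoprecipitated from HEK-293 cell lysates and captured on plate with an antibody (ELISA format); 08:0 phosphatidylcholine substrate; released choline detected by Amplex Red readout.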

Series [2] in a line: Unbound brain-to-plasma concentration ratio in rat. It is filed as ADME. The settings on record: read-out: K(p,uu,brain). The procedure, abridged: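 Kpu,u is the ratio of free compound concentration in brain over free concentration in plasma at steady state, determined by rat infusion.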
The target in another series is T1, Cytochrome P450 1A2 (Homo sapiens, UniProt P05177).
T1 sequence (P05177 whole entry): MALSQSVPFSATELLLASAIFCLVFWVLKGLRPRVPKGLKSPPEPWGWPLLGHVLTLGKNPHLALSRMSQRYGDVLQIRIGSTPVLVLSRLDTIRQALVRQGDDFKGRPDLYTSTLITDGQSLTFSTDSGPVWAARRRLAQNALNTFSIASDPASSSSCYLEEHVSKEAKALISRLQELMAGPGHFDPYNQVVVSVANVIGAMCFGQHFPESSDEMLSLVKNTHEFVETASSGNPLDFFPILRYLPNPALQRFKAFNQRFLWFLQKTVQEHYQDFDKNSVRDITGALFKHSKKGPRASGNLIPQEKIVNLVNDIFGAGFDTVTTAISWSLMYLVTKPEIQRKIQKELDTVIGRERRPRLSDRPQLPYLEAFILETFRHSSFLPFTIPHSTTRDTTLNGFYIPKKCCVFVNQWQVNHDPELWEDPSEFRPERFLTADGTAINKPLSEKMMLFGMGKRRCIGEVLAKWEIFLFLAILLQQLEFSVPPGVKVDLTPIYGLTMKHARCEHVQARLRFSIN
As to the kind of experiment: Inhibition of CYP1A2 (unknown origin). It counts as ADME.

Series [3] in a line: Drug concentration in sc dosed C57BL/6 mouse liver measured after 30 mins by LC-FTICR-MS analysis. To be noted: read-out: Ct. It counts as ADME, organism-based. The procedure, abridged: as §1
Another series concerns the target T2, Phospholipase D1 (Homo sapiens, UniProt Q13393).
T2 sequence (Q13393 whole entry): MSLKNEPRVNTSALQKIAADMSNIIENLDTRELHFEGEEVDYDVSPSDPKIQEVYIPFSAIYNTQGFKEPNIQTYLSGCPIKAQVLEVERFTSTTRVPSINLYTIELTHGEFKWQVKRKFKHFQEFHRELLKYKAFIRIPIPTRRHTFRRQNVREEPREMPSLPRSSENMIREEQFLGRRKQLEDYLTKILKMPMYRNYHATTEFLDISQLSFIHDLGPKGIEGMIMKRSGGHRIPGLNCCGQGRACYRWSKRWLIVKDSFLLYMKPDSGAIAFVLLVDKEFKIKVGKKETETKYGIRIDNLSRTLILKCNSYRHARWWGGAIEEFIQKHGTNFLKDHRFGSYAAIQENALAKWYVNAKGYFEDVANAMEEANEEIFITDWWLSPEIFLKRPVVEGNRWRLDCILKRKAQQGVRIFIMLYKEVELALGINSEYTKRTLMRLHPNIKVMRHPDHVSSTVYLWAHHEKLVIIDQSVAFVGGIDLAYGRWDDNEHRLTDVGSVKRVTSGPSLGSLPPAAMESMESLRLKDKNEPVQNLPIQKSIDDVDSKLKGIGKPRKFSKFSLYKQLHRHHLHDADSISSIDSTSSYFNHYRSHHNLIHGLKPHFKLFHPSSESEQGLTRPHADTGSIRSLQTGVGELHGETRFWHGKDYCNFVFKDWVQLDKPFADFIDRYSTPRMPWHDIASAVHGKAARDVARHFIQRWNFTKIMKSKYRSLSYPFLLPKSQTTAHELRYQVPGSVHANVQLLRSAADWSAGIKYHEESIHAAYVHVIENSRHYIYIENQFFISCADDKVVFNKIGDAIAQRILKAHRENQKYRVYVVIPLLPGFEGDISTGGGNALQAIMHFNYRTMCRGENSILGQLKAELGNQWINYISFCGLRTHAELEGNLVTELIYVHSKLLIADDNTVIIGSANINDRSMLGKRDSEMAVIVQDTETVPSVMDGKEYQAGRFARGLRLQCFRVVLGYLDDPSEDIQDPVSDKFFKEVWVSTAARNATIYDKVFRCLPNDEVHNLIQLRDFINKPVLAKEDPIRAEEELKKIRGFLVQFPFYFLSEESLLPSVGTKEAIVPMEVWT
The series is described as follows: Inhibition of PLD1 (unknown origin) expressed in human HEK cells by immunoprecipitation assay. It counts as cell-based.

Another series concerns the target Cytochrome P450 2C19 (Homo sapiens, UniProt P33261). As to the kind of experiment: Inhibition of CYP2C19 (unknown origin). It is filed as ADME.
The nature of series [4]: Cmax in sc dosed C57BL/6 mouse by LC-MS/MS analysis. It is filed as ADME, organism-based. More on the design: route subcutaneous. To be noted: in vivo.
Series [5] in a line: Drug concentration in sc dosed C57BL/6 mouse brain measured after 15 mins by LC-FTICR-MS analysis. It is filed as ADME, organism-based. To be noted: read-out: Ct. The procedure, abridged: as §1
The nature of series [6]: Kinetic solubility of compound at pH 6.8. It is filed as physicochemical. The settings on record: buffer, read-out: Kinetic_solubility. The procedure, abridged: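 Kinetic solubility measured at pH 6.8.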
A further series deals with Cytochrome P450 2D6 (Homo sapiens, UniProt P10635). The series is described as follows: Inhibition of CYP2D6 (unknown origin). It is filed as ADME.
The nature of series [7]: Drug concentration in sc dosed C57BL/6 mouse brain measured after 30 mins by LC-FTICR-MS analysis. The settings on record: read-out: Ct. It is filed as ADME, organism-based. The method, boiled down:
as §1

Series [8] can be described thus: Clearance in iv dosed rat administered as cassette dose. To be noted: in vivo. It counts as ADME, organism-based. The method, boiled down: (§2)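 Rat IV clearance from cassette dosing; unbound clearance calculated as CL/fu.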
Series [9] in a line: Drug concentration in sc dosed C57BL/6 mouse liver measured after 15 mins by LC-FTICR-MS analysis. It counts as ADME, organism-based. The settings on record: read-out: Ct. The method, boiled down: as §1
The nature of series [10]: Plasma protein binding in rat assessed as unbound fraction. It counts as ADME, cell-free.
Series [11] in a line: Oral bioavailability in rat. It counts as ADME, organism-based. The settings on record: in vivo. The procedure, abridged:
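Rat oral PK, average of two experiments with n = 3 rats each; formulation HPMC/Tween.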

The next series concerns BCRP. The series is described as follows: Efflux ratio of apparent permeability from basolateral to apical side over apical to basolateral side in dog MDCK-BCRP cells. It is filed as ADME, cell-based, Canis lupus familiaris.
A further series concerns MDR1 (P-gp). As to the kind of experiment: Efflux ratio of apparent permeability from basolateral to apical side over apical to basolateral side in dog MDCK-MDR1 cells. It counts as ADME, cell-based, Canis lupus familiaris. The procedure, abridged: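 Efflux ratio calculated as Papp(B–A)/Papp(A–B) across MDR1-transfected MDCK monolayers.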
Series [12] in a line: Plasma protein binding in rat. It counts as ADME, cell-free.
A short description of series [13]: Apparent permeability in dog MDCK cells with low MDR1 expression.
The nature of series [14]: Unbound brain concentration in sc dosed C57BL/6 mouse measured after 30 mins by LC-FTICR-MS analysis. It is filed as ADME, organism-based. To be noted: in vivo, 0.5 h. The method, boiled down:
as §1

The nature of series [15]: Unbound clearance in iv dosed rat administered as cassette dose. It counts as ADME, organism-based. The settings on record: in vivo. The method, boiled down: as §2
Series [16] can be described thus: AUClast in sc dosed C57BL/6 mouse by LC-MS/MS analysis. To be noted: in vivo. It is filed as ADME, organism-based. Details: route subcutaneous, time 0 - last.

In brackets after ≈: the same amount, converted by molar mass.

Sequence of Cytochrome P450 2D6 (P10635 whole entry): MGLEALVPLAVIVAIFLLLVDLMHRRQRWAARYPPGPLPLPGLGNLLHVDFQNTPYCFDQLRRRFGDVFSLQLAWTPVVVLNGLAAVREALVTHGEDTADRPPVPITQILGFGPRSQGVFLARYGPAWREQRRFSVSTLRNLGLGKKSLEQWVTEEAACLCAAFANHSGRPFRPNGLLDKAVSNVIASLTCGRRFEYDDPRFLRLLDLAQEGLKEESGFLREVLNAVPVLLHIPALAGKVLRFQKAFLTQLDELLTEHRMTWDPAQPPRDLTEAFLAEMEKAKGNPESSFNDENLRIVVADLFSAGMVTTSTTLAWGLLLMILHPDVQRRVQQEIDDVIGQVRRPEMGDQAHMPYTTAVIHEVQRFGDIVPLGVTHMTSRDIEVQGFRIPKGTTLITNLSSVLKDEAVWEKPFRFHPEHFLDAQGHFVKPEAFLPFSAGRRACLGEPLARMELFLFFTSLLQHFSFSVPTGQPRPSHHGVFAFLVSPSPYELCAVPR
Sequence of Cytochrome P450 3A4 (P08684 whole entry): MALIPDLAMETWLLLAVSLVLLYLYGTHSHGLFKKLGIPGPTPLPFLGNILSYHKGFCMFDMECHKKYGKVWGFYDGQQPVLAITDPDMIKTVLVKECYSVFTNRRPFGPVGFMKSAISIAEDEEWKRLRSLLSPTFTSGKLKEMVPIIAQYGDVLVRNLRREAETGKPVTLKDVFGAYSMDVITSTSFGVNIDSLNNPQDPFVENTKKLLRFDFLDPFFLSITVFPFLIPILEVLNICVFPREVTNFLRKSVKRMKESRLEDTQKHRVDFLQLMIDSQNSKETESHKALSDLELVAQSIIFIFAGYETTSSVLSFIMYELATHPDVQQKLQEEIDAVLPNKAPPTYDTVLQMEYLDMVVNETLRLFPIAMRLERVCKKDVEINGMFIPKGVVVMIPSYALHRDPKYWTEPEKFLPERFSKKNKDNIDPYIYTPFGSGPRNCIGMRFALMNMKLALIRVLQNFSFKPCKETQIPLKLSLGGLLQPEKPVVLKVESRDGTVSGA
Sequence of Phospholipase D2 (O14939 whole entry): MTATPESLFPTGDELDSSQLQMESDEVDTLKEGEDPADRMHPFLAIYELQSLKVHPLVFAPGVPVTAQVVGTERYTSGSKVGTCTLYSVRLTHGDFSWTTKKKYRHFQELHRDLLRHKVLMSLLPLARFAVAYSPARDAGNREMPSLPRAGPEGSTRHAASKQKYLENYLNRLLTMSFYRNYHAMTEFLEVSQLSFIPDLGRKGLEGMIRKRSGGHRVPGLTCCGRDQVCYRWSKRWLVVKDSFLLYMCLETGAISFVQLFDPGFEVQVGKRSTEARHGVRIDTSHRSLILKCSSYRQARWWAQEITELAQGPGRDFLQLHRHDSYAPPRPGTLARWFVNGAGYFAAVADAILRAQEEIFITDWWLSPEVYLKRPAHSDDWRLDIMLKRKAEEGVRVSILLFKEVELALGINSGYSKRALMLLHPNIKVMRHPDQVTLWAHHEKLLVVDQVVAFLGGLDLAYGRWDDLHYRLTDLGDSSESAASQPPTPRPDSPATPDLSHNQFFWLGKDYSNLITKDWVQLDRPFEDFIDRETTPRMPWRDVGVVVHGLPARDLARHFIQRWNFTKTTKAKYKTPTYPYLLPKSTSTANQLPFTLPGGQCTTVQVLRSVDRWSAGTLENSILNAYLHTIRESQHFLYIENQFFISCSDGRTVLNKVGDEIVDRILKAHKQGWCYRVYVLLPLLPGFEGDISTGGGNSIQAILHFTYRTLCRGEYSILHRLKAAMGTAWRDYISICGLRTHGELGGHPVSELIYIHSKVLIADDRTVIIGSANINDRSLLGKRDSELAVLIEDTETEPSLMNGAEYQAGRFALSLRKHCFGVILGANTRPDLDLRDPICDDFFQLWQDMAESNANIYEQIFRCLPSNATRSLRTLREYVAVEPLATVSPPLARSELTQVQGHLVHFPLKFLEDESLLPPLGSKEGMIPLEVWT
Sequence of Cytochrome P450 2C19 (P33261 whole entry): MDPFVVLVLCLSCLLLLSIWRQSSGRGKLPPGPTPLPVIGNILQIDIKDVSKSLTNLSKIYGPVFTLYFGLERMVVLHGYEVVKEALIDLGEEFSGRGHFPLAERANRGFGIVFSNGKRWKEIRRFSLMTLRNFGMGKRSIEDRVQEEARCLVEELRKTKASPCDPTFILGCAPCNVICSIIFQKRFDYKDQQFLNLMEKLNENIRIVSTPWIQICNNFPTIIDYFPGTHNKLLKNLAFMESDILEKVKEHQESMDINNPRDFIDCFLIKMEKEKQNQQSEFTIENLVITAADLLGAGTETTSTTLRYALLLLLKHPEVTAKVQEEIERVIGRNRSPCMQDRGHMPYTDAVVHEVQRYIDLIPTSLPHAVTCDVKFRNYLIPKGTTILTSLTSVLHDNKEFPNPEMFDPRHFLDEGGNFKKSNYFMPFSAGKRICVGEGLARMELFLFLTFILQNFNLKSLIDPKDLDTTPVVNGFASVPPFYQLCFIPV

As usually defined, the IC50 is the concentration needed to halve the response being measured. Read a high IC50 as weaker potency. As a reminder, the Cmax is the maximum level reached in the sampled fluid or tissue. Usually clearance stands for the rate of elimination divided by the concentration. Higher therefore signals a high capacity for elimination. Usually bioavailability stands for the share of a dose that reaches the circulation, judged against a reference dose that is usually intravenous. High values mean good availability, low ones poor availability. What is called efflux ratio is a quotient of directional permeabilities that is used to spot active efflux. For orientation: Papp means a coefficient for how fast a substance crosses the barrier. As a reminder, the AUC(0-t) is the area under the concentration-time curve up to a stated or last time point. Low readings indicate less exposure, high ones more exposure. For `C[C@@H]1CN(C(=O)[C@H](C)N2CCC(n3c(=O)[nH]c4ccccc43)CC2)C[C@@H](C)N1`, in series [1], the concentration at 1 h was 7380 ng/g. Besides, the IC50 against Cytochrome P450 3A4 was > 10 µM; against Phospholipase D2, 0.23 µM; against Cytochrome P450 1A2 it was > 10 µM; on Phospholipase D1, 0.044 µM; against Cytochrome P450 2C19 it was > 10 µM; against Cytochrome P450 2D6, > 10 µM. Also, in series [2], the Kp uu turned out to be 0.8. The concentration at 0.5 h in series [3] came out at 7160 ng/g; in series [7], 109 ng/g. In addition, in [4], the Cmax came out at 2960 ng/mL. For the same molecule, the concentration at 0.25 h in series [5] was 83.8 ng/g; in series [9], 4550 ng/g. In addition, the solubility kinetic in [6] stood at 72.6 µg/mL (≈ 188 µM). This molecule also displayed a clearance in series [8] of 28 mL/min/kg. Further, in series [10], the Fu was found to be 10.8%. Also, in series [11], the bioavailability was found to be 21%. For the same molecule, the efflux ratio in the series on BCRP amounted to 1.2; in the series with MDR1 (P-gp), 9.2. In addition, the PPB in series [12] was determined as 36.3%. Moreover, the apparent permeability (Papp) in [13] came out at 5.1 ×10⁻⁶ cm/s. Moreover, in [14], the “Drug uptake(free)” value is on record as 49.5 nM. In [15], this molecule returned a CL free of 84 mL/min/kg. Besides, in series [16], the exposure AUC(0-t) was 7990 ng·h/mL.
